Screening data deposited in PubChem BioAssay by several laboratories.
ABCG2 block = blocks JC-1 efflux by human ABCG2 transporter. Q9UNQ0. IgMXP3 cells, flow cytometry. inhibition, % at 6.6 µM. actives 0.1% (n = 190,000). AID 1325;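 active = inhibition above 80%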
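Assay system – ABCG2 IgMXP3 and barcoded ABCB1 CCRF-Adr cell mix · Input – 3 million cells/mL in well · Reagent – JC-1 fluorescent substrate · Compound – single test compound dose, 6.6 µM final · Timing – 10 min exposure at 25 °C with rotation, no wash · Detection – flow cytometry of retained JC-1 fluorescence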
PMI activator = increases human mannose-6-phosphate isomerase activity | AID 1214 | activation factor at 20 µM | P34949 | purified human PMI, coupled resazurin fluorescence, 20 min; hits give high values; 1 = vehicle control, 0 substrate-free wells | actives 0.005% (n = 190,000);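 active = activation factor of 2 or more at 20 µM, relative to plate controls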
Cl transport mod = modulators of human KCC2 chloride dependent transport. Q9H2X9. KCC2 cells, thallium flux FluoZin-2 fluorescence. B-score of Tl+ flux slope (higher = more flux/activation; lower = inhibition) at 10 µM. actives 2.2% (n = 190,000);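 active = thallium flux slope and its plate-corrected score both differing from the plate sample mean at a set confidence after two filtering rounds, in either direction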;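 also: slope of fluorescence scaled to starting intensity during 10 to 20 s after thallium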
PMI act satM6P = PMI (human) activation, high substrate | P34949 | coupled PMI enzyme assay, resazurin fluorescence, 20 min; hits give high values; 1 = untreated enzyme, 0 = substrate-free blank | activation factor at 20 µM | actives 0.34% (n = 190,000) | AID 1216;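 active = activation factor of 2 or more at 20 µM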
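Test system: Human PMI in coupled enzyme assay | Input: 15 ng/mL PMI | Medium: HEPES-buffered pH 7.4 with magnesium and detergent | Compound: One concentration, 20 µM, in 1% DMSO | Incubation: Enzyme reaction with compound 20 min at room temperature | Detection: Diaphorase-driven resazurin-to-resorufin fluorescence, excitation 544, emission 590 nm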
ABCB1 block = blocks JC-1 efflux by human ABCB1 transporter; P08183; CCRF-Adr cells, flow cytometry; inhibition, % at 6.6 µM; actives 0.067% (n = 190,000); in the data active = inhibition above about 40%;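 also: higher value means more JC-1 retained so stronger ABCB1 efflux block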
ROMK mod = modulators of human ROMK potassium channel. P48048. Tet-inducible ROMK, thallium flux fluorescence; actives lie on both sides. B-score at 10 µM. actives 2% (n = 130,000);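 active = signal ratio slope over the read window, or its plate-corrected B-score, at least 3 SD from the plate mean, either direction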;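 also: B-score of the F/F0 ratio slope over 7 to 12 s after thallium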
Target sequence (P48048 whole entry, looked up): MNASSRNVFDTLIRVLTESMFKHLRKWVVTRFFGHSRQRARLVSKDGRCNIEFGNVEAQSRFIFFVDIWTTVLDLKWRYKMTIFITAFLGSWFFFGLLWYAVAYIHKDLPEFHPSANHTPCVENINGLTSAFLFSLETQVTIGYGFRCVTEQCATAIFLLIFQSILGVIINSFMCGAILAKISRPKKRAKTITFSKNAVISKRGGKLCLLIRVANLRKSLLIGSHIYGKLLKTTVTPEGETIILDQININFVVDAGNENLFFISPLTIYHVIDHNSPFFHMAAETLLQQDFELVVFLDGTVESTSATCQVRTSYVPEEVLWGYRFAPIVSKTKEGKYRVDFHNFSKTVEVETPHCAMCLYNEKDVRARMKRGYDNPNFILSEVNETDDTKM
ABCB1 confirm = inhibits human ABCB1 efflux, confirmed at single point; shares compounds with ABCG2 block; CCRF-Adr cells, JC-1 efflux, flow cytometry; inhibition, % at 6.6 µM; actives 7% (n = 270); AID 1451;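 active = inhibition of pump activity above 50%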
ABCG2 confirm = inhibits human ABCG2 efflux, confirmed at single point. shares compounds with ABCG2 block. IgMXP3 cells, JC-1 efflux, flow cytometry. inhibition, % at 6.6 µM. actives 6% (n = 270). AID 1453;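 active = inhibition above 50%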
IgMXP3 fluor = IgMXP3 autofluorescence flag for ABCG2 confirmation | shares compounds with ABCG2 block | IgMXP3 cells, compound autofluorescence 488/530 nm, flow; hits give high values | fluorescence at 6.6 µM | actives 30% (n = 270);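 active = fluorescence in ABCG2-expressing cells above the plate's control-well mean plus 3 SD, cut at about 15 in these data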
CCRF-Adr fluor = CCRF-Adr autofluorescence flag for ABCB1 confirmation; shares compounds with ABCG2 block; CCRF-Adr cells, compound autofluorescence 488/530 nm, flow cytometry; hits give high values; fluorescence at 6.6 µM; actives 30% (n = 270);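 active = fluorescence beyond the plate control mean plus 3 SD, with a fluorescence-to-maximum score over 2, cut at about 25 in these data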
Of the large screens only hits and unclear results are named; the others gave an inactive call (follow-up assays come after a bar, where shown). Only some compounds are listed: those with a hit (about 3.3% of all), similar ones and a draw of the others.

CCOc1ccc(NC(=S)NC(=O)c2c(Br)cnn2C)c([N+](=O)[O-])c1	none
COc1ccc(CCNCC2C(Oc3ccc(Cl)cc3)C(=O)N2c2ccccc2C)cc1OC (centres undefined)	ABCB1 block 53.1 | ABCB1 confirm inactive | ABCG2 confirm inactive | IgMXP3 fluor inactive | CCRF-Adr fluor inactive
COc1ccc(CN2C(=O)c3ccccc3C2=O)cc1C(=O)Nc1ccccc1N1CCOCC1	ABCB1 block 43.2 | ABCB1 confirm 71.6 | ABCG2 confirm inactive | IgMXP3 fluor inactive | CCRF-Adr fluor inactive
CCC(=O)Nc1cccc(C(=O)OCc2cccc([N+](=O)[O-])c2)c1	ABCG2 block 92.6 | ABCB1 confirm inactive | ABCG2 confirm inactive | IgMXP3 fluor inactive | CCRF-Adr fluor inactive
Cc1ccc2oc(-c3cccc(NC(=S)NC(=O)/C=C/c4ccco4)c3)nc2c1	none
COc1ccc(S(=O)(=O)C(C#N)c2nc3ccccc3nc2N2CCCC(C)C2)cc1 (centres undefined)	none (no result: ROMK mod)
CN1C(=O)C2C(c3ccc(N(C)C)cc3)NN(Cc3ccccc3)C2C1=O (centres undefined)	none
Cc1ccc(-n2nnc3c(=O)n(CC(=O)NCc4ccco4)cnc32)cc1	none (no result: ROMK mod)
CN(C)c1ccc(/C=C2\SC(=S)N(Nc3ncc(C(F)(F)F)cc3Cl)C2=O)cc1	ABCG2 block active, ABCB1 block 186.9 (no result: ROMK mod) | ABCB1 confirm inactive | ABCG2 confirm inactive | IgMXP3 fluor 228 | CCRF-Adr fluor 391
CCn1c2c(c(=N)c3ccccc31)CCC2	none (no result: ABCG2 block, PMI activator, PMI act satM6P, ABCB1 block)
O=C(Nc1ccncc1)C1CCC(CNS(=O)(=O)c2cccc3nsnc23)CC1 (centres undefined)	none (no result: ABCG2 block, PMI activator, PMI act satM6P, ABCB1 block)
CCc1ccc2oc(-c3ccc(OC)cc3)cc(=Nc3c(C)n(C)n(-c4ccccc4)c3=O)c2c1	ABCG2 block 96.9, ABCB1 block 44.4 | ABCB1 confirm inactive | ABCG2 confirm inactive | IgMXP3 fluor inactive | CCRF-Adr fluor inactive
Cc1ccc(S(=O)(=O)N2CCCOC2CNC(=O)C(=O)NCc2ccncc2)cc1 (centres undefined)	none
CCOc1cc(/C=N\Nc2ncc(F)c(N3CCOCC3)n2)ccc1Oc1nc(Cl)ncc1F	none (no result: ABCG2 block, PMI activator, PMI act satM6P, ABCB1 block, ROMK mod)
O=C1S/C(=C/c2ccc(N3CCOCC3)o2)C(=O)N1Cc1c(F)cccc1Cl	ABCG2 block 135.9 | ABCB1 confirm inactive | ABCG2 confirm inactive | IgMXP3 fluor 248 | CCRF-Adr fluor 49.4
CCOC(=O)C1=C(C)OC(N)=C(C#N)C1c1cccc(C)c1 (centres undefined)	none
COc1cc(C(=O)Nc2ccc(S(=O)(=O)NC(C)C)cc2)cc(OC)c1OC	ABCG2 block 81.6 (no result: ROMK mod) | ABCB1 confirm inactive | ABCG2 confirm inactive | IgMXP3 fluor inactive | CCRF-Adr fluor inactive
COc1ccc(CCNc2cc(N3CCN(C(=O)c4ccc(C)cc4)CC3)ccc2[N+](=O)[O-])cc1OC	none | ABCB1 confirm inactive | ABCG2 confirm inactive | IgMXP3 fluor inactive | CCRF-Adr fluor inactive
COCCN(Cc1cc2ccc(C)cc2n2nnnc12)Cc1nnnn1C(C)(C)C	none
O=C(NCc1ccccn1)c1cn(-c2ccccc2)nc1-c1ccc(Cl)cc1	ABCG2 block 82.6 (no result: ROMK mod) | ABCB1 confirm inactive | ABCG2 confirm inactive | IgMXP3 fluor 22.1 | CCRF-Adr fluor 149
COc1ccc2nc(NC(=O)C3COc4ccccc4O3)sc2c1 (centres undefined)	none (no result: ROMK mod)
CCOc1ccc(OCc2cccc(C(=O)N/N=C/c3cccnc3)c2)cc1	ABCG2 block 86.6 | ABCB1 confirm inactive | ABCG2 confirm inactive | IgMXP3 fluor inactive | CCRF-Adr fluor inactive
C=CCn1c(N2CCCCCC2)nc2c1c(=O)[nH]c(=O)n2C	none (no result: ROMK mod)
Cc1cc(NCCCn2ccnc2)n2nc(C)c(-c3ccccc3)c2n1	none (no result: ROMK mod)
Cc1ccc(-c2csc3nc(SCC(=O)N(C)C)n(Cc4ccccc4)c(=O)c23)cc1	ABCG2 block 120.9 (no result: ROMK mod) | ABCB1 confirm inactive | ABCG2 confirm inactive | IgMXP3 fluor inactive | CCRF-Adr fluor inactive
CC(=O)c1cccc(Nc2c([N+](=O)[O-])c(=O)oc3ccccc23)c1	none (no result: ABCG2 block, PMI activator, PMI act satM6P, ABCB1 block, ROMK mod)
O=C1/C(=C/c2ccccn2)SC(=S)N1N1CCOCC1	none (no result: ABCG2 block, PMI activator, PMI act satM6P, ABCB1 block, ROMK mod)
COc1ccc([N+](=O)[O-])cc1NC(=O)C(C)Sc1ccc(C)cc1 (centres undefined)	ABCG2 block 81.7 (no result: ROMK mod) | ABCB1 confirm inactive | ABCG2 confirm inactive | IgMXP3 fluor inactive | CCRF-Adr fluor inactive
Cc1cc(NC(=O)c2cc([N+](=O)[O-])cc([N+](=O)[O-])c2)n(-c2ccccc2)n1	ABCG2 block 83.8 (no result: ROMK mod) | ABCB1 confirm inactive | ABCG2 confirm inactive | IgMXP3 fluor inactive | CCRF-Adr fluor inactive
COc1ccc(NC(=O)CN(C)C(=O)c2oc3ccccc3c2C)cc1	none
COC(=O)c1sc2cc([N+](=O)[O-])cc(SCC(C)C)c2c1N	ABCG2 block 153.8, ABCB1 block 61.1 | ABCB1 confirm inactive | ABCG2 confirm inactive | IgMXP3 fluor 45.8 | CCRF-Adr fluor 112
CCNC(=O)Cn1c(=O)c(=O)n(Cc2ccccc2)c2ccc(Cl)cc21	ABCG2 block 94.9 (no result: ROMK mod) | ABCB1 confirm inactive | ABCG2 confirm inactive | IgMXP3 fluor inactive | CCRF-Adr fluor 27.4
CC(=O)c1c(C)[nH]c(C(=O)OCC(=O)Nc2cc(Cl)ccc2[N+](=O)[O-])c1C	none (no result: ROMK mod) | ABCB1 confirm inactive | ABCG2 confirm inactive | IgMXP3 fluor inactive | CCRF-Adr fluor inactive
CSc1nc(N2CCCC2)c2c(c1C#N)CC(C)(C)OC2	none | ABCB1 confirm inactive | ABCG2 confirm inactive | IgMXP3 fluor inactive | CCRF-Adr fluor inactive
CCCN(CCC)CCOc1cc(C)ccc1C(C)C	ABCG2 block active, ABCB1 block 137.3 | ABCB1 confirm inactive | ABCG2 confirm inactive | IgMXP3 fluor inactive | CCRF-Adr fluor 37.3
CCc1ccc(NC(=O)CSc2nc3ccccc3c(=O)n2CCCC(=O)N2CCCC2)cc1	ABCB1 block 71.3 | ABCB1 confirm inactive | ABCG2 confirm inactive | IgMXP3 fluor inactive | CCRF-Adr fluor inactive
O=C1Nc2ccccc2Oc2cc([N+](=O)[O-])cc(Oc3ccccc3)c21	ABCG2 block 88.8 | ABCB1 confirm inactive | ABCG2 confirm inactive | IgMXP3 fluor 19.8 | CCRF-Adr fluor 59
